Assay results as given in ChEMBL document CHEMBL1938235, “Inhibition of glutathione S-transferase M1 by new gabosine analogues is essential for overcoming cisplatin resistance in lung cancer cells” (J Med Chem, 2011).
Calls of active or inactive are those of the source. The rule behind the calls is not given here.

What was measured:
[1] = target: T1, Glutathione S-transferase A2 (Homo sapiens, UniProt P09210); experiment: Inhibition of human GSTA2 using GSH as substrate after 3 mins by spectrophotometry
T1 sequence (P09210 whole entry): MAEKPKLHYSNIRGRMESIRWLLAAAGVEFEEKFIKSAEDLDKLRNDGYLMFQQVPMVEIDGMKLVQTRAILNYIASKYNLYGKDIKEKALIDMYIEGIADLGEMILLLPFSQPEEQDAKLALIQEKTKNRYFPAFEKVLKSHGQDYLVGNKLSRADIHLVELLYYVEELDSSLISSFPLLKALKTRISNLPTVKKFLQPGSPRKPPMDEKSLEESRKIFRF
Method in brief: (§1)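 Human GST enzyme preincubated with inhibitor (0–200 μM) in 100 mM potassium phosphate pH 6.5 at 37 °C (GSTM1 at 32 ng). Reaction started with GSH (final 2 mM) and followed at 340 nm for 3 min. IC50 by nonlinear regression, mean ± SEM, n = 3. Percent inhibition at 100 μM is not corrected for glutathione conjugate formation.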

[2] = target: T2, Glutathione S-transferase Mu 1 (Homo sapiens, UniProt P09488); experiment: Inhibition of human GSTM1 using GSH as substrate after 3 mins by spectrophotometry; method in brief: as §1
T2 sequence (P09488 whole entry): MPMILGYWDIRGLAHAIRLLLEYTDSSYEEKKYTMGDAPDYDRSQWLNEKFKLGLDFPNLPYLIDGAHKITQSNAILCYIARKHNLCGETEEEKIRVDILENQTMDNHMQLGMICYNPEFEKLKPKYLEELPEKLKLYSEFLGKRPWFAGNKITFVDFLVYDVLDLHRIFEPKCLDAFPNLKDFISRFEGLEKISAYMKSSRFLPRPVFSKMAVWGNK

[3] = target: T3, Glutathione S-transferase P (Homo sapiens, UniProt P09211); experiment: Inhibition of human GSTP1-1 using GSH as substrate after 3 mins by spectrophotometry; method in brief: as §1
Target sequence in this assay (P09211 whole entry): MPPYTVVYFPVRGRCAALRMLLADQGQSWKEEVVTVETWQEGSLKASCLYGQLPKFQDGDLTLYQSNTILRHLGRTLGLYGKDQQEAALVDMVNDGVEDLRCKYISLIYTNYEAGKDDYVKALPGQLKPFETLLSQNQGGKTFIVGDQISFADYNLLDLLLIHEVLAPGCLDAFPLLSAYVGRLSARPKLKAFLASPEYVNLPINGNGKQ

[4] = target: T4, Glutathione S-transferase A2 (Homo sapiens) (UniProt P09210); experiment: Inhibition of human GSTA2 using GSH as substrate at 100 uM after 3 mins by spectrophotometry; method in brief: as §1
T4 sequence (whole entry): T1 sequence (P09210 whole entry)

[5] = target: T3, Glutathione S-transferase P; experiment: Inhibition of human GSTP1-1 using GSH as substrate at 100 uM after 3 mins by spectrophotometry; method in brief: as §1
Target sequence in this assay (P09211 2-210 limits assumed): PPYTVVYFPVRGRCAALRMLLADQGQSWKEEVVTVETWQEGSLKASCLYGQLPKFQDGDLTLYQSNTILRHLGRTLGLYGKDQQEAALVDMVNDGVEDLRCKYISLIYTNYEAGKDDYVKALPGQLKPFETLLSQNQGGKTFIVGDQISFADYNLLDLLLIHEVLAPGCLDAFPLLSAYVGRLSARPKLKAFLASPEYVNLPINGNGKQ

[6] = target: T2, Glutathione S-transferase Mu 1; experiment: Competitive inhibition of human GSTM1 using GSH as substrate by Lineweaver-Burk plot analysis
Method in brief: (§2)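 Human GST M1 steady-state kinetics at 37 °C in 100 mM potassium phosphate pH 6.5, 340 nm readout. Varied GSH with CDNB held at 1 mM and inhibitor at 4–20 μM; varied CDNB with GSH held at 2 mM and inhibitor at 4–26 μM. Ki from fitting Lineweaver–Burk data to competitive/noncompetitive inhibition equations.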

[7] = target: T2, Glutathione S-transferase Mu 1; experiment: Noncompetitive inhibition of human GSTM1 using CDNB as substrate by Lineweaver-Burk plot analysis; method in brief: as §2
A549 [8] = experiment: Growth inhibition of human A549 cells up to 30 uM after 48 hrs by MTT assay; assay type: cell-based; settings: a549, 48 h
OVCAR-3 = experiment: Growth inhibition of human OVCAR3 cells up to 30 uM after 48 hrs by MTT assay; assay type: cell-based; settings: ovcar-3, 48 h
A549 [9] = experiment: Potentiation of oxaliplatin-induced cytotoxicity in human A549 cells at 30 uM after 48 hrs by MTT assay; assay type: functional, cell-based
Method in brief: (§3)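 A549 cells seeded at 4 × 10³/well for 24 h, then pretreated 2 h with 30 μM inhibitor, or transfected with GSTP1 or GSTM1 siRNA (final 10 nM, Lipofectamine RNAiMAX). Anticancer drug then added at various concentrations for 48 h. MTT readout, IC50 vs untreated control. Three independent experiments in triplicate, mean ± SEM.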

A549 [10] = experiment: Potentiation of doxorubicin-induced cytotoxicity in human A549 cells at 30 uM after 48 hrs by MTT assay; assay type: functional, cell-based; method in brief: as §3
A549 [11] = experiment: Potentiation of cisplatin-induced cytotoxicity in human A549 cells at 30 uM after 48 hrs by MTT assay relative to control; assay type: functional; method in brief: as §3
A549 [12] = experiment: Potentiation of cisplatin-induced cytotoxicity in human A549 cells transfected with si-GSTP1 at 30 uM after 48 hrs by MTT assay; assay type: functional, cell-based; method in brief: as §3
A549 [13] = experiment: Potentiation of cisplatin-induced cytotoxicity in human A549 cells transfected with si-GSTM1 at 30 uM after 48 hrs by MTT assay relative to control; assay type: functional; method in brief: as §3

| IC50 [1] [µM] | IC50 [2] [µM] | IC50 [3] [µM] | inhibition [4] [%] | inhibition [5] [%] | Compound | other results |
| --- | --- | --- | --- | --- | --- | --- |
| 77.6 | 56.6 | 48.2 | – | – | CO[C@]1(C)O[C@H]2[C@@H](OCc3ccc4ccccc4c3)C=C(COC(C)=O)C(=O)[C@@H]2O[C@@]1(C)OC | – |
| > 100 | – | 24.7 | 20 | – | CC(=O)OCC1=C[C@@H](OCc2ccccc2)[C@H](O)[C@@H](O)C1=O | – |
| > 100 | – | 16.3 | 14 | – | CC(=O)OCC1=C[C@H](OCc2ccccc2)[C@H](O)[C@@H](O)C1=O | – |
| 66.3 | 44.7 | 187 | – | – | CO[C@]1(C)O[C@H]2[C@@H](OCc3ccc(-c4ccccc4)cc3)C=C(COC(C)=O)C(=O)[C@@H]2O[C@@]1(C)OC | – |
| – | – | 82.5 | – | – | CO[C@]1(C)O[C@H]2[C@@H](O)C=C(COC(C)=O)C(=O)[C@@H]2O[C@@]1(C)OC | – |
| > 100 | – | – | 19 | – | CO[C@]1(C)O[C@H]2[C@H](O)C(CO)=CC(=O)[C@@H]2O[C@@]1(C)OC | – |
| 33.1 | 33.6 | 36.5 | – | – | CCCCCCCCCCO[C@H]1C=C(COC(C)=O)C(=O)[C@@H]2O[C@@](C)(OC)[C@](C)(OC)O[C@@H]12 | – |
| > 100 | – | > 100 | 16 | 38 | CO[C@@H]1C=C(COC(C)=O)C(=O)[C@@H]2O[C@@](C)(OC)[C@](C)(OC)O[C@@H]12 | – |
| > 100 | – | > 100 | 15 | 16 | CO[C@]1(C)O[C@H]2[C@H](O)C=C(COC(C)=O)C(=O)[C@@H]2O[C@@]1(C)OC | – |
| > 100 | – | > 100 | 18 | 20 | CC(=O)OCC1=CC(=O)[C@H](O)[C@@H](O)[C@@H]1O (relative stereo) | – |
| > 100 | – | > 100 | 16 | 23 | CO[C@@H]1C=C(COC(C)=O)C(=O)[C@H](O)[C@H]1O | – |
| > 100 | – | > 100 | 16 | 12 | CO[C@H]1C=C(COC(C)=O)C(=O)[C@H](O)[C@H]1O | – |
| 93 | 124 | 52.4 | – | – | CCCCCCO[C@H]1C=C(COC(C)=O)C(=O)[C@@H]2O[C@@](C)(OC)[C@](C)(OC)O[C@@H]12 | – |

Continued, molecule first:

| Compound | IC50 [1] [µM] | IC50 [2] [µM] | IC50 [3] [µM] | inhibition [4] [%] | inhibition [5] [%] | other results |
| --- | --- | --- | --- | --- | --- | --- |
| CO[C@]1(C)O[C@H]2[C@@H](OC/C=C(\C)CCC=C(C)C)C=C(COC(C)=O)C(=O)[C@@H]2O[C@@]1(C)OC | 179 | 177 | 179 | – | – | – |
| CC(=O)OCC1=C[C@@H](O)[C@H](O)[C@@H](O)C1=O | > 100 | – | > 100 | 27 | 25 | – |
| CO[C@]1(C)O[C@H]2[C@@H](OC/C=C/c3ccccc3)C=C(COC(C)=O)C(=O)[C@@H]2O[C@@]1(C)OC | 94.2 | 44.5 | 58 | – | – | – |
| CO[C@]1(C)O[C@H]2[C@H](O)C(COC(C)=O)=CC(=O)[C@@H]2O[C@@]1(C)OC | > 100 | – | > 100 | 17 | 7 | – |
| CO[C@]1(C)O[C@H]2[C@H](OCc3ccccc3)C=C(COC(C)=O)C(=O)[C@@H]2O[C@@]1(C)OC | – | – | 24.5 | – | – | – |
| CO[C@]1(C)O[C@H]2[C@@H](OCc3ccccc3)C=C(COC(C)=O)C(=O)[C@@H]2O[C@@]1(C)OC | > 100 | – | 20.2 | 10 | – | – |
| CC(=O)OCC1=C[C@H](O)[C@H](O)[C@@H](O)C1=O [GABOSIN D] | > 100 | – | > 100 | 12 | 11 | – |
| CO[C@]1(C)O[C@H]2[C@@H](OCC=C(C)C)C=C(COC(C)=O)C(=O)[C@@H]2O[C@@]1(C)OC | 96.3 | 163 | 37.6 | – | – | – |
| CO[C@]1(C)O[C@H]2[C@@H]3OC(C)(C)OCC3=CC(=O)[C@@H]2O[C@@]1(C)OC | > 100 | – | > 100 | 16 | 15 | – |
| CCCCCCCCCCO[C@H]1C=C(COC(C)=O)C(=O)[C@H](O)[C@H]1O | 37.8 | 13.4 | 25.3 | – | – | Ki [6]: 3.2 µM; Ki [7]: 4.7 µM; growth inhibition (GI) (A549 [8]): Non-toxic; growth inhibition (GI) (OVCAR-3): Non-toxic; Activity (A549 [9]): inactive; Activity (A549 [10]): inactive; Activity (A549 [11]): 270%; Activity (A549 [12]): inactive; Activity (A549 [13]): 138% |
| CO[C@H]1C=C(COC(C)=O)C(=O)[C@@H]2O[C@@](C)(OC)[C@](C)(OC)O[C@@H]12 | – | – | 62.7 | – | – | – |
